Data on 26 molecules can be found in ChEMBL document CHEMBL1921704, “Discovery of N-aryl-2-acylindole human glucagon receptor antagonists” (Bioorg Med Chem Lett, 2011).

In data set [1] the target is T1, Glucagon receptor (Homo sapiens, UniProt P47871). Briefly: Displacement of [125I]-glucagon from human glucagon receptor expressed in CHO cells after 4 to 12 hrs by scintillation proximity assay. Type of data set: cell-based. A digest of the protocol: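 Scintillation proximity assay on membranes from CHO cells expressing hGCGR, measuring inhibition of ¹²⁵I-labelled glucagon binding. IC50 reported as the average rounded to two significant figures, with standard error of the mean when more than one measurement was made.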
T1 sequence (P47871 whole entry): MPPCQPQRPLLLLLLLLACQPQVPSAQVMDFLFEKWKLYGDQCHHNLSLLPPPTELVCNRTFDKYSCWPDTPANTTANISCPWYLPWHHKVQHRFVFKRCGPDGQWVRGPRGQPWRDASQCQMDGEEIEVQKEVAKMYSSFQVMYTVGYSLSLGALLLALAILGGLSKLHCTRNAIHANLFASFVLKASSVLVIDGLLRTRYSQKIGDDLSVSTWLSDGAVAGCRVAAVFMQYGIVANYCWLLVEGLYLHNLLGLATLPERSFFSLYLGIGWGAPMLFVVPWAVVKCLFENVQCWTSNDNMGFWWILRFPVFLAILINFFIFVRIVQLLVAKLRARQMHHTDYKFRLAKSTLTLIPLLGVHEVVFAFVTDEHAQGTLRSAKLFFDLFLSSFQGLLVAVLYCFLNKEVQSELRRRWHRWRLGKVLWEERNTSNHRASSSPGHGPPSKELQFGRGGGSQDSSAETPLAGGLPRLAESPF
A general note: Displacement assays read how much labelled ligand stays bound in the presence of the test substance.

Data set [2] deals with T1, Glucagon receptor. The data set can be described thus: Antagonist activity at human glucagon receptor expressed in CHO cells assessed as inhibition of forskolin/glucagon-induced cAMP production preincubated for 30 mins before glucagon challenge measured after 30 mins using [125I]-cAMP by liquid scintillation counting. Type of data set: functional, cell-based. A digest of the protocol:
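Glucagon-induced cAMP production measured in CHO cells transfected with hGCGR. IC50 reported as the average rounded to two significant figures, with SEM when measured more than once.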
In general terms: cAMP levels reflect the balance of adenylyl cyclase and phosphodiesterase activity.

A short description of data set [3]: Oral bioavailability in rat at 2 mg/kg. Format: ADME, organism-based. The following applies: in vivo. A digest of the protocol:
(§1)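 Rat PK with dosing at 1 mg/kg IV and 2 mg/kg PO, vehicle DMSO/water/PEG400 15:35:55. Parameters were plasma clearance, Vd, t1/2, dose-normalised PO AUC and Cmax, and %F.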

A short description of data set [4]: Volume of distribution in rat at 1 mg/kg, iv and 2 mg/kg, po. Format: ADME, organism-based. The following applies: in vivo. A digest of the protocol: as §1
Data set [5] is described as follows: Half life in rat at 1 mg/kg, iv and 2 mg/kg, po. Format: ADME, organism-based. The following applies: in vivo. The method in brief: as §1
Data set [6] has as its system Rattus norvegicus. The data set can be described thus: Dose normalised Cmax in rat at 1 mg/kg, iv and 2 mg/kg, po. Type of data set: ADME, organism-based. The following applies: in vivo. The method in brief: as §1
Data set [7] can be described thus: Plasma clearance in rat at 1 mg/kg, iv and 2 mg/kg, po. Format: ADME, organism-based. The method in brief:
as §1

Data set [8] concerns Rattus norvegicus. The data set can be described thus: Dose normalised AUC in rat at 2 mg/kg, po. Type of data set: ADME, organism-based. Also on record: dose 2 mg/kg, route oral. The note with it: in vivo. A digest of the protocol: as §1
Data set [9] can be described thus: Clearance in rat. Type of data set: ADME, organism-based. The note with it: in vivo. The method in brief:
as §1

Data set [10] in a line: Oral bioavailability in rat. Type of data set: ADME, organism-based. The following applies: in vivo. The method in brief: as §1
The nature of data set [11]: Solubility of the compound. Type of data set: physicochemical.

The IC50 is the concentration needed to halve the response being measured. `CCCCC[C@@H](Cc1ccc(C(=O)NCCC(=O)O)cc1)C(=O)c1cc2cc(C)ccc2n1-c1cccc(C(F)(F)F)c1`: the IC50 at Glucagon receptor [1] was 12 nM; on Glucagon receptor [2] it was 24 nM.
`CCCCC[C@@H](Cc1ccc(C(=O)NCCC(=O)O)cc1)C(=O)c1cc2cc(C(F)(F)F)ccc2n1-c1cccc(C(F)(F)F)c1`: the IC50 on Glucagon receptor [1] was determined as 16 nM; on Glucagon receptor [2] it was 44 nM.
In the same order, the values of `CCCC(Cc1ccc(C(=O)NCCC(=O)O)cc1)C(=O)c1cc2cc(Cl)ccc2n1-c1cnc2ccccc2c1` (single isomer, unassigned) are 58 nM and 718 nM.
One may read the bioavailability as the share of a dose that reaches the circulation, judged against a reference dose that is usually intravenous. The low end stands for poor availability, the high end for good availability. Usually half-life stands for how long it takes for the measured level to halve. Lower therefore signals rapid decline. Consider `CCCC(Cc1ccc(C(=O)NCCC(=O)O)cc1)C(=O)c1cc2cc(Cl)ccc2n1-c1ccc(Cl)c(C(F)(F)F)c1` (single isomer, unassigned), for which the bioavailability in [3] was found to be 17%. In data set [4], this molecule came in with a Vd of 0.84 L/kg. Besides, the half-life in [5] is 78 min. For the same molecule, the Cmax/dose in the data set with Rattus norvegicus [6] is 0.15 µM. The figures for the IC50 on Glucagon receptor [1] and on Glucagon receptor [2] were 12 nM and 17 nM, respectively. Moreover, in [7], the clearance stood at 9.2 mL/min/kg. In addition, in the data set with Rattus norvegicus [8], the AUC/dose was 0.52 µM·h.
The molecule `CCCC(Cc1ccc(C(=O)NCCC(=O)O)cc1)C(=O)c1cc2cc(Cl)ccc2n1-c1ccc(C(C)(C)C)cc1` (single isomer, unassigned) gave a clearance in data set [9] of 4.7 mL/min/kg. For the same molecule, the half-inhibitory concentration (IC50) at Glucagon receptor [1] and at Glucagon receptor [2] was 52 nM each time. In data set [10], this molecule gave a bioavailability of 38%.
For the molecule `CCCC[C@@H](Cc1ccc(C(=O)NCCC(=O)O)cc1)C(=O)c1cc2cc(Cl)ccc2n1-c1cccc(C(F)(F)F)c1`, the IC50 at Glucagon receptor [1] stood at 16 nM; at Glucagon receptor [2], 42 nM.
For the molecule `O=C(Nc1nnn[nH]1)c1ccc(Cn2c(C(=O)c3ccc(OC(F)(F)F)cc3)cc3ccc(C(F)(F)F)cc32)cc1`, the clearance in data set [9] was 10 mL/min/kg. Further, the IC50 on Glucagon receptor [1] came to 51 nM. This molecule had a bioavailability in data set [10] of 40%.
Regarding `CC(C)CC[C@@H](Cc1ccc(C(=O)NCCC(=O)O)cc1)C(=O)c1cc2cc(Cl)ccc2n1-c1cccc(C(F)(F)F)c1`, the results for the IC50 at Glucagon receptor [1] and on Glucagon receptor [2] were 17 nM and 36 nM, respectively.
With `CCC[C@H](Cc1ccc(C(=O)NCCC(=O)O)cc1)C(=O)c1cc2cc(Cl)ccc2n1-c1cccc(C(F)(F)F)n1`, at Glucagon receptor [1], the IC50 came out at 450 nM.
For the molecule `CCCC(Cc1ccc(C(=O)NCCC(=O)O)cc1)C(=O)c1cc2cc(Cl)ccc2n1-c1ccc(Cl)cc1` (single isomer, unassigned), the figures for the IC50 on Glucagon receptor [1] and at Glucagon receptor [2] were 32 nM and 100 nM, respectively.
In the same order, the values of `O=C(O)CCNC(=O)c1ccc(C[C@H](CC2CC2)C(=O)c2cc3cc(Cl)ccc3n2-c2cccc(C(F)(F)F)c2)cc1` are 37 nM and 55 nM.
Molecule `CCCC(Cc1ccc(C(=O)NCCC(=O)O)cc1)C(=O)c1cc2cc(Cl)ccc2n1-c1cc(C)cc(C)c1` (single isomer, unassigned) showed an IC50 on Glucagon receptor [1] of 120 nM.
For the molecule `CCCC(Cc1ccc(C(=O)NCCC(=O)O)cc1)C(=O)c1cc2cc(Cl)ccc2n1-c1cccc(OC(F)(F)F)c1` (single isomer, unassigned), the IC50 on Glucagon receptor [1] was found to be 24 nM; on Glucagon receptor [2], 35 nM.
On to `CCCC(Cc1ccc(C(=O)NCCC(=O)O)cc1)C(=O)c1cc2cc(Cl)ccc2n1-c1ccc(OC)c(C(F)(F)F)c1` (single isomer, unassigned), for which the IC50 at Glucagon receptor [1] stood at 23 nM; at Glucagon receptor [2] it was 39 nM.
In the same order, the values of `CCCC(Cc1ccc(C(=O)NCCC(=O)O)cc1)C(=O)c1cc2cc(Cl)ccc2n1-c1ccc2c(c1)OCCO2` (single isomer, unassigned) are 28 nM and 49 nM.
In the case of `Cn1/c(=N\c2ccc(OC(F)(F)F)cc2)n(Cc2ccc(C(=O)Nc3nnn[nH]3)cc2)c2cc(Cl)c(Cl)cc21`, the solubility entry in data set [11] is on record as “Insoluble”.
With `CCC[C@@H](Cc1ccc(C(=O)NCCC(=O)O)cc1)C(=O)c1cc2cc(Cl)ccc2n1-c1cccc(C(F)(F)F)c1`, in [3], the bioavailability came to 42%. In addition, the Vd in data set [4] stood at 1.5 L/kg. The half-life in data set [5] is 102 min. In addition, the Cmax/dose in the data set on Rattus norvegicus [6] worked out at 0.25 µM. For the same molecule, the values for the IC50 on Glucagon receptor [1] and on Glucagon receptor [2] were 17 nM and 55 nM, respectively. Moreover, in data set [7], the clearance was 14.2 mL/min/kg. The molecule also displayed an AUC/dose with Rattus norvegicus [8] of 0.85 µM·h.
With `CCCCC[C@@H](Cc1ccc(C(=O)NCCC(=O)O)cc1)C(=O)c1cc2cc(OC)ccc2n1-c1cccc(C(F)(F)F)c1`, the IC50 on Glucagon receptor [1] stood at 26 nM; at Glucagon receptor [2], 35 nM.
Turning to `CCCC(Cc1ccc(C(=O)NCCC(=O)O)cc1)C(=O)c1cc2cc(Cl)ccc2n1-c1ccc(C(F)(F)F)cc1` (single isomer, unassigned), the IC50 on Glucagon receptor [1] came out at 31 nM; at Glucagon receptor [2], 30 nM.
For the molecule `CCCC(Cc1ccc(C(=O)NCCC(=O)O)cc1)C(=O)c1cc2cc(Cl)ccc2n1-c1ccc2cc(OC)ccc2c1` (single isomer, unassigned), the IC50 is 34 nM at Glucagon receptor [1] and 95 nM on Glucagon receptor [2].
As for `CCCCC[C@@H](Cc1ccc(C(=O)NCCC(=O)O)cc1)C(=O)c1cc2cc(F)ccc2n1-c1cccc(C(F)(F)F)c1`, the IC50 on Glucagon receptor [1] came out at 10 nM; at Glucagon receptor [2], 20 nM.
Molecule `CCC[C@@H](Cc1ccc(C(=O)NCCC(=O)O)cc1)C(=O)c1cc2cc(Cl)ccc2n1-c1cccc(C(F)(F)F)n1` showed a bioavailability in data set [3] of 9.1%. The same molecule returned a Vd in [4] of 0.9 L/kg. Further, in data set [5], the half-life was 66 min. For the same molecule, in the data set with Rattus norvegicus [6], the Cmax/dose turned out to be 0.07 µM. Moreover, the IC50 on Glucagon receptor [1] is 9.2 nM; on Glucagon receptor [2], 34 nM. This molecule yielded a clearance in [7] of 24 mL/min/kg. Besides, in the data set on Rattus norvegicus [8], the AUC/dose worked out at 0.15 µM·h.
Take `CCCC(Cc1ccc(C(=O)NCCC(=O)O)cc1)C(=O)c1cc2cc(Cl)ccc2n1-c1cc(Cl)cc(Cl)c1` (single isomer, unassigned): at Glucagon receptor [1], the IC50 amounted to 110 nM.
As to `CCCCC[C@@H](Cc1ccc(C(=O)NCCC(=O)O)cc1)C(=O)c1cc2cc(OC(F)(F)F)ccc2n1-c1cccc(C(F)(F)F)c1`, the figures for the IC50 on Glucagon receptor [1] and at Glucagon receptor [2] were 5.7 nM and 17 nM, respectively.
On the same counts, the results for `CCCC(Cc1ccc(C(=O)NCCC(=O)O)cc1)C(=O)c1cc2cc(Cl)ccc2n1-c1cccc(F)c1` (single isomer, unassigned) are 47 nM and 150 nM.
Regarding `CCCC(Cc1ccc(C(=O)NCCC(=O)O)cc1)C(=O)c1cc2cc(Cl)ccc2n1-c1ccc(OC(F)(F)F)cc1` (single isomer, unassigned), the IC50 at Glucagon receptor [1] is 28 nM; on Glucagon receptor [2] it was 45 nM.
